Measured values from ChEMBL document CHEMBL2202989, “New adamantane phenylalkylamines with σ-receptor binding affinity and anticancer activity, associated with putative antagonism of neuropathic pain” (J Med Chem, 2012).

Assays:
IGROV-1 [1] = test: Cell cycle arrest in human IGROV1 cells assessed as accumulation at G2 phase at 15 uM after 24 hrs using propidium iodide staining by FACS analysis (reference value: 19 %); assay type: functional
BXPC-3 [2] = test: Cell cycle arrest in human BxPC3 cells assessed as accumulation at >G2/M phase at 15 uM after 24 hrs using propidium iodide staining by FACS analysis (reference value: 6 %); assay type: functional
Summary of the method: (§1)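 Cells were plated 24 h before treatment and exposed for 24 h at final 0.5, 5, 15 and 50 μM in 0.5% DMSO, against vehicle-treated controls. Cells were then trypsinised and fixed in cold ethanol for 3 h at 4 °C. They were stained in a mix of RNase (200 μg/mL) and PI (1 mg/mL) for 45 min at room temperature in the dark. Flow cytometry used 488 nm excitation and 10 000 gated cells. Phase percentages were assigned from DNA content.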

BXPC-3 [3] = test: Induction of apoptosis in human BxPC3 cells assessed as healthy cells at 50 uM using annexin V/7-AAD by FACS analysis (reference value: 79 %); assay type: functional
IGROV-1 [4] = test: Cell cycle arrest in human IGROV1 cells assessed as accumulation at >G2/M phase at 0.5 uM after 24 hrs using propidium iodide staining by FACS analysis (reference value: 21 %); assay type: functional; summary of the method: as §1
BXPC-3 [5] = test: Cell cycle arrest in human BxPC3 cells assessed as accumulation at G2 phase at 15 uM after 24 hrs using propidium iodide staining by FACS analysis (reference value: 12 %); assay type: functional; summary of the method: as §1
BXPC-3 [6] = test: Induction of apoptosis in human BxPC3 cells assessed as cleaved caspase3 containing cells at 15 uM by antibody-based FACS analysis (reference value: 8.2 %); assay type: functional
PC-3 [7] = test: Cell cycle arrest in human PC3 cells assessed as accumulation at >G2/M phase at 15 uM after 24 hrs using propidium iodide staining by FACS analysis (reference value: 6 %); assay type: functional
IGROV-1 [8] = test: Induction of apoptosis in human IGROV1 cells assessed as healthy cells at 5 uM using annexin V/7-AAD by FACS analysis (reference value: 86 %); assay type: functional
BXPC-3 [9] = test: Cell cycle arrest in human BxPC3 cells assessed as accumulation at S phase at 5 uM after 24 hrs using propidium iodide staining by FACS analysis (reference value: 33 %); assay type: functional; summary of the method: as §1
PC-3 [10] = test: Antitumor activity against human PC3 cells xenografted in SCID mouse assessed as primary tumor occurrence at 55 mg/kg, ip administered 5 consecutive days in a week for two cycles measured after 2 cycles relative to control; assay type: functional; settings: route intraperitoneal
Summary of the method: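 PC3 xenografts were grown in SCID mice (10^6 cells per inoculum), 14 mice (28 tumors) per group, dosed ip from about 100 mm3. The test agent was given in 5% Tween 80; paclitaxel was given in Cremophor diluted in saline, with a vehicle of 1:1 ethanol/Cremophor diluted 1:3 in saline. Volume and %ΔT/ΔC were derived from caliper readings twice weekly. Occurrence of primary tumors and of axillary and bone metastases was scored (n = 7). Two-tailed t test.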

IGROV-1 [11] = test: Induction of apoptosis in human IGROV1 cells assessed as early apoptosis at 15 uM using annexin V/7-AAD by FACS analysis (reference value: 9 %); assay type: functional
IGROV-1 [12] = test: Induction of apoptosis in human IGROV1 cells assessed as total apoptotic death at 50 uM using annexin V/7-AAD by FACS analysis (reference value: 13 %); assay type: functional
Summary of the method: (§2)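 Cells plated 24 h before treatment, then exposed 24 h to 0.5, 5, 15 or 50 μM compound (final DMSO 0.5%); vehicle controls included. Cells scraped and stained with annexin V-FITC and 7-AAD for 15 min on ice in the dark. Flow cytometry with 488 nm excitation, 10,000 gated cells. Early apoptosis was annexin V+/7-AAD−, late was annexin V+/7-AAD+.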

BXPC-3 [13] = test: Induction of apoptosis in human BxPC3 cells assessed as total apoptotic death at 5 uM using annexin V/7-AAD by FACS analysis (reference value: 18 %); assay type: functional; summary of the method: as §2
OVCAR-5 = test: Antitumor activity against human OVCAR5 cells xenografted in SCID mouse assessed as primary tumor growth inhibition at 55 mg/kg, ip administered 5 consecutive days in a week for two cycles measured after 2 cycles relative to control; assay type: functional; settings: OVCAR-5, ip, route intraperitoneal, read-out: TGI
Summary of the method: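 SCID mice carried OVCAR5 xenografts (10^6 cells per inoculum), 16 mice (32 tumors) per group, with ip dosing in 5% Tween 80 from a tumor volume of about 100 mm3. Caliper volume was measured twice weekly and %ΔT/ΔC derived. At termination, primary tumors were weighed and secondary metastases were scored at axillary and bone sites (n = 7−8). Two-tailed t test.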

IGROV-1 [14] = test: Cell cycle arrest in human IGROV1 cells assessed as accumulation at G2 phase at 50 uM after 24 hrs using propidium iodide staining by FACS analysis (reference value: 19 %); assay type: functional
BXPC-3 [15] = test: Growth inhibition of human BxPC3 cells after 48 hrs by SRB assay; assay type: functional; settings: BXPC-3, 48 h
Summary of the method: (§3)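 Cells grown in RPMI 1640 with 5% heat-inactivated FCS, 2 mM L-glutamine and antibiotics, 37 °C, 5% CO2. Seeded at 3500–30000 cells/well and left 24 h before dosing. DMSO solutions added at 10-fold dilutions from 100 to 0.01 μM for 48 h. Cells TCA-fixed and SRB-stained, absorbance read at 540 nm; GI50 derived against the time-zero plate.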

PC-3 [16] = test: Growth inhibition of human PC3 cells after 48 hrs by SRB assay; assay type: functional; settings: PC-3, 48 h; summary of the method: as §3
PC-3 [17] = test: Induction of apoptosis in human PC3 cells assessed as healthy cells at 50 uM using annexin V/7-AAD by FACS analysis (reference value: 91 %); assay type: functional
IGROV-1 [18] = test: Induction of apoptosis in human IGROV1 cells assessed as late apoptosis at 5 uM using annexin V/7-AAD by FACS analysis (reference value: 5 %); assay type: functional
[19] = Displacement of [3H]batrachotoxin benzoate from Na+ channel after 60 mins by liquid scintillation counting
Summary of the method: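 Na+ channel site 2 binding: vesicle preparation (150−500 μg protein) incubated 60 min with 20−25 nM [3H]BTX-B and 50 μg Leiurius quinquestriatus venom. Buffer was 130 mM choline chloride, 50 mM HEPES/Tris pH 7.4, glucose, MgSO4, KCl, BSA. Filtered on GF/C with cold washes; scintillation counting. Nonspecific binding defined with 250 μM veratridine.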

PC-3 [20] = test: Cell cycle arrest in human PC3 cells assessed as accumulation at >G2/M phase at 50 uM after 24 hrs using propidium iodide staining by FACS analysis (reference value: 6 %); assay type: functional
BXPC-3 [21] = test: Induction of apoptosis in human BxPC3 cells assessed as healthy cells at 0.5 uM using annexin V/7-AAD by FACS analysis (reference value: 79 %); assay type: functional

CN1CCN(CCCc2ccc(C(c3ccccc3)C34CC5CC(CC(C5)C3)C4)cc2)CC1 (stereo unspecified)
Activity (IGROV-1 [1]): 27%
Activity (BXPC-3 [2]): 5%
Activity (BXPC-3 [3]): 12%
Activity (IGROV-1 [4]): 20%
Activity (BXPC-3 [5]): 12%
Activity (BXPC-3 [6]): 17.5%
Activity (PC-3 [7]): 7%
Activity (IGROV-1 [8]): 83%
Activity (BXPC-3 [9]): 23%
Activity (PC-3 [10]): 100%
Activity (IGROV-1 [11]): 37%
Activity (IGROV-1 [12]): 64%
Activity (BXPC-3 [13]): 21%
inhibition in vivo at 55 mg/kg (OVCAR-5): 46.9%
Activity (IGROV-1 [14]): 10%
GI50 (BXPC-3 [15]): 3.41 µM
LC50 (BXPC-3 [15]): 8.8 nM
TGI (BXPC-3 [15]): 6.1 µM
GI50 (PC-3 [16]): 3.43 µM
TGI (PC-3 [16]): 6.72 µM
CC50 (PC-3 [16]; read-out: LC50 (the source's name)): 10 nM
Activity (PC-3 [17]): 43%
Activity (IGROV-1 [18]): 5%
IC50 [19]: > 1000 nM
Activity (PC-3 [20]): 17%
Activity (BXPC-3 [21]): 82%
